This note sets out measurements from ChEMBL document CHEMBL1150430, “Flavonoids for controlling starch digestion: structural requirements for inhibiting human alpha-amylase” (J Med Chem, 2008).

Test [1] addresses T1, Alpha-amylase 1A (Homo sapiens) (UniProt P0DUB6).
T1 sequence (whole entry): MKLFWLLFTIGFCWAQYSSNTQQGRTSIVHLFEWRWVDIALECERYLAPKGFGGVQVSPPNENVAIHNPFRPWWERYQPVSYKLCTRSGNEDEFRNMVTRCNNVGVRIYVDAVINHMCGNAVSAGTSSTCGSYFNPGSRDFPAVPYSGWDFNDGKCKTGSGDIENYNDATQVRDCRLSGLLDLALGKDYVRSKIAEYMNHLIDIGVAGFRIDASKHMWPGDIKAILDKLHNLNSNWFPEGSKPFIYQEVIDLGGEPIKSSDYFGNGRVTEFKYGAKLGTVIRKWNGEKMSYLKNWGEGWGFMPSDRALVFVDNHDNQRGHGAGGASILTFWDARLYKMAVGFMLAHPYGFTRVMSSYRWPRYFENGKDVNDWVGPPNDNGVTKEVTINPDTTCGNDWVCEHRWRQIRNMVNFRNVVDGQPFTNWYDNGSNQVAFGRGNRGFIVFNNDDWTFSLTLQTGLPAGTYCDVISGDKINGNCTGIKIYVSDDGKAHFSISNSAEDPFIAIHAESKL
As to the kind of experiment: (§1) Inhibition of human salivary alpha-amylase. Particulars: concentration not given here. In outline: (§2)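 Human salivary α-amylase (type IX-A), diluted in water on the day of use, preincubated 30 min with test compound in 50 mM NaH2PO4/50 mM NaCl/0.5 mM CaCl2/0.1% BSA, pH 6.0 (DMSO stocks). Reducing sugar by Nelson-Somogyi, A540; IC50 and maximum % inhibition.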

Another test concerns the target T2, Alpha-amylase 1A (Homo sapiens, UniProt P0DUB6).
T2 sequence (P0DUB6 whole entry): T1 sequence (whole entry)
The test is described as §1. In outline:
as §2

A word on the inhibition: it is the share of the control response that was lost under treatment. Low values mean a weak effect, high ones a strong effect. `O=c1c(-c2ccc(O)cc2)coc2cc(O)cc(O)c12` yielded an inhibition in test [1] of 25.1%.
Usually IC50 stands for the midpoint of a concentration-inhibition curve. A high value points to a need for much substance. Molecule `O=c1cc(-c2ccc(O)c(O)c2)oc2cc(O)cc(O)c12` [LUTEOLIN] came in with an inhibition in test [1] of 88.8%. On Alpha-amylase 1A, this molecule registered a half-inhibitory concentration (IC50) of 18.4 µM.
In turn, `Oc1cc(O)c2c(c1)O[C@H](c1ccc(O)c(O)c1)[C@@H](O)C2` registered an inhibition in test [1] of 13.1%.
Same read-out and setting: as for `O=c1c(O)c(-c2ccc(O)cc2)oc2cc(O)cc(O)c12`, the figure is 34.5%.
As for `O=c1c(O)c(-c2ccc(O)c(O)c2)oc2cc(O)ccc12` [FISETIN], the inhibition in test [1] was determined as 85.6%. At Alpha-amylase 1A, the concentration for half-maximal inhibition (IC50) was determined as 19.6 µM.
In the case of `O=C1C[C@@H](c2ccc(O)cc2)Oc2cc(O)cc(O)c21`, the inhibition in test [1] is 26.8%.
`O=c1c(O)c(-c2ccc(O)c(O)c2)oc2cc(O)c(O)c(O)c12` [QUERCETAGETIN] came in with an inhibition in test [1] of 97.6%. For the same molecule, on Alpha-amylase 1A, the IC50 is 10.2 µM.
Turning to `O=c1c(O)c(-c2ccc(O)c(O)c2)oc2cc(O)cc(O)c12` [QUERCETIN], in test [1], the inhibition was determined as 82.1%. Also, the midpoint of inhibition against Alpha-amylase 1A, the IC50, lay at 21.4 µM.
As to `COc1ccc([C@@H]2CC(=O)c3c(O)cc(O)cc3O2)cc1O`, in test [1], the inhibition worked out at 39.8%.
Turning to `O=c1cc(-c2ccc(O)cc2)oc2cc(O)c(O)c(O)c12` [SCUTELLAREIN], the inhibition in test [1] was determined as 98.4%. The same molecule displayed an IC50 at Alpha-amylase 1A of 9.64 µM.
Take `O=c1c(-c2ccc(O)cc2)coc2cc(O)ccc12`: the inhibition in test [1] came out at 23.3%.
Take `COc1ccc(-c2cc(=O)c3c(O)cc(O)cc3o2)cc1`: in test [1], the inhibition turned out to be 14.1%.
`COc1cc(-c2oc3cc(O)cc(O)c3c(=O)c2O)ccc1O` returned an inhibition in test [1] of 35.4%.
The same measure, in the same setting: the result for `COc1ccc(-c2cc(=O)c3c(O)cc(O)cc3o2)cc1O` reads 19.2%.
The same measure, in the same setting: as for `COc1cc(O)c2c(=O)c(O)c(-c3ccc(O)c(O)c3)oc2c1`, the figure is 8.1%.
The same measure, in the same setting: as for `COc1cc(O)c2c(=O)cc(-c3ccc(O)cc3)oc2c1`, the figure is 17.5%.
`O=c1c(O)c(-c2cc(O)c(O)c(O)c2)oc2cc(O)cc(O)c12` [MYRICETIN] showed an inhibition in test [1] of 79%. This molecule had a half-maximal inhibitory concentration (IC50) at Alpha-amylase 1A of 30.2 µM.
Take `C[C@H]1O[C@H](O[C@H]2[C@H](O)[C@@H](O)[C@@H](O[C@H]3[C@H](O)[C@@H](O)[C@H](O)O[C@@H]3CO)O[C@@H]2CO)[C@H](O)[C@@H](O)[C@@H]1N[C@H]1C=C(CO)[C@@H](O)[C@H](O)[C@H]1O`: the inhibition in test [1] amounted to 99.2%.
Still for that read-out and setting: as for `Oc1cc(O)c2c(c1)O[C@H](c1ccc(O)c(O)c1)[C@H](O)C2`, the figure is 10.3%.
